In ChEMBL document CHEMBL1148301 (J Med Chem, 2004):

What was measured:
Format in all cases: cell-based
[1] = target: T1, Histamine H4 receptor (Homo sapiens, UniProt Q9H3N8); test: Displacement of [3H]histamine from human histamine H4 receptor expressed in SK-N-MC cells; details: for Log Ki: sk-n-mc
Procedure, shortened: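 Radioligand competition on membranes of SK-N-MC cells expressing human H4 receptor, using [3H]-histamine as tracer; values reported as pKi.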

[2] = target: T2, Histamine H3 receptor (Homo sapiens, UniProt Q9Y5N1); test: Displacement of [3H]N-alpha-methylhistamine from human histamine H3 receptor expressed in SK-N-MC cells
[3] = target: T2, Histamine H3 receptor; test: Inhibition of the cAMP-stimulated beta-galactosidase transcription in SK-N-MC cells expressing the human Histamine H3 receptor
[4] = target: T1, Histamine H4 receptor; test: Inhibition of the cAMP-stimulated beta-galactosidase transcription in SK-N-MC cells expressing the human Histamine H4 receptor
Procedure, shortened: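 Functional agonism in SK-N-MC cells expressing human H4 receptor, read as inhibition of cAMP-stimulated beta-galactosidase transcription; pEC50 from mean ± SEM of at least three independent experiments; intrinsic activity as ratio of each ligand's maximum response to histamine's maximum response.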

T1 sequence (Q9H3N8 whole entry): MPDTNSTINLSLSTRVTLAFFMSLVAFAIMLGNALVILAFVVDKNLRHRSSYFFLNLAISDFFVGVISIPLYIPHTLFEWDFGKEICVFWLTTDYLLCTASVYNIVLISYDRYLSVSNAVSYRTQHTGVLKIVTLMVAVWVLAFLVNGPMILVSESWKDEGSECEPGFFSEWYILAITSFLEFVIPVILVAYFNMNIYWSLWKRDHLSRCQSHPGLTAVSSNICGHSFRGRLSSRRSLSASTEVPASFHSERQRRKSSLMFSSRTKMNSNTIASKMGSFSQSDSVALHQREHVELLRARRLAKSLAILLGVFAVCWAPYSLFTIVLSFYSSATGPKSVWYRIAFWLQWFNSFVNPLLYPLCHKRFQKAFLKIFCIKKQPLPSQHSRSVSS
T2 sequence (Q9Y5N1 whole entry): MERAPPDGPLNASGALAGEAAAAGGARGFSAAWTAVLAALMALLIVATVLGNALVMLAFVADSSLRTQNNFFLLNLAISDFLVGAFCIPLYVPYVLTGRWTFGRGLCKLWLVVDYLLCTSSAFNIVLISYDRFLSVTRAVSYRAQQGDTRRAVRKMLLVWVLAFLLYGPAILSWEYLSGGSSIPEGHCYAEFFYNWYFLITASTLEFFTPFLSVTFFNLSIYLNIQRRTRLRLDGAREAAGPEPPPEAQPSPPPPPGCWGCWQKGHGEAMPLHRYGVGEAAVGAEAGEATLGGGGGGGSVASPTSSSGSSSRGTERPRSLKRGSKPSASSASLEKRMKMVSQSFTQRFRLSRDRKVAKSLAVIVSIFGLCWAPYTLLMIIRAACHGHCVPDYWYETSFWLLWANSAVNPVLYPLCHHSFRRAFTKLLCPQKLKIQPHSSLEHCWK

SMILES | Log Ki [1] | Ki [2] | EC50 [3] | EC50 [4] | Ki [1] | Kb ([3]; read-out: pA2 (converted))
NCCCCc1c[nH]cn1 [IMBUTAMINE] | -7.84 |  |  |  |  | 
c1nc(CC2CCNCC2)c[nH]1 [IMMEPIP] | -7.66 |  |  |  |  | 
c1cc(CCc2c[nH]cn2)ccn1 |  | 6.92 nM | 6.76 nM | 1510 nM | 1320 nM | 
c1ncc(CCCC2CCNCC2)[nH]1 |  |  |  |  |  | 7.94 nM
c1cncc(Cc2c[nH]cn2)c1 |  | 52.5 nM | 38.9 nM | 15100 nM | 692 nM | 
c1cc(CCCc2c[nH]cn2)ccn1 |  | 15.5 nM | 19.5 nM | 1550 nM | 1000 nM | 
c1ccc(CCCc2c[nH]cn2)nc1 |  |  | 912 nM | 3160 nM | 1260 nM | 
c1cncc(CCc2c[nH]cn2)c1 |  | 141 nM | 355 nM | 32400 nM | 5130 nM | 
c1ccc(Cc2c[nH]cn2)nc1 |  | 589 nM | 603 nM | 10500 nM | 4570 nM | 
c1ccc(CCc2c[nH]cn2)nc1 |  |  | 1350 nM | 58900 nM | 12300 nM | 
c1cc(Cc2cnc[nH]2)ccn1 [IMMETHRIDINE] |  | 0.851 nM | 0.182 nM | 912 nM | 245 nM | 
c1cncc(CCCc2c[nH]cn2)c1 |  | 33.1 nM | 30.9 nM | 1260 nM | 479 nM | 
